Results of several laboratories.
Each line is one published result; the experiments were not run side by side.
GRK7: Rhodopsin kinase GRK7 (GRK7, Homo sapiens, UniProt Q8WTQ7)
rep main protease: Replicase polyprotein 1ab, main protease (rep, Porcine epidemic diarrhea virus, UniProt P0C6Y4)
SLC6A4: Sodium-dependent serotonin transporter (SLC6A4, Homo sapiens, UniProt P31645)
rep papain-like protease: Replicase polyprotein 1ab, papain-like protease (rep, Porcine epidemic diarrhea virus, UniProt P0C6Y4)

C1=C/COCc2cc(ccc2OCCN2CCCC2)Nc2nccc(n2)-c2cccc(c2)COC/1
remaining binding (GRK7; binding; 0.1 µM): 86%

COc1cc(CNC(=O)c2ccc3ccccc3n2)cc(Br)c1OC
inhibition (rep main protease; enzyme activity, inhibitor, FRET; 10 µM): 85.2%

CCCCC(=O)Nc1ccc(-c2ccc3ncn(CCC)c(=O)c3c2)cn1
remaining binding (GRK7; binding, competition with immobilised ligand; 0.5 µM): 93%

O=C(O)c1cccc(-c2noc(-c3ccccc3F)n2)c1
kon (Flavin reductase (NADPH) (BLVRB, Homo sapiens, UniProt P30043); binding, SPR): 3060 M⁻¹ s⁻¹

CCOC(=O)[C@@]12C[C@@H]1[C@@H](n1cnc3c(NCCCCCc4ccccc4)nc(C#Cc4ccccc4)nc31)[C@H](O)[C@@H]2O
inhibition (SLC6A4; ligand displacement, radioligand; 10 µM, cell membranes): 27%

COc1cc(CNC(=O)c2ccc(N(C)C)cc2)cc(Br)c1OC
inhibition (rep main protease; enzyme activity, inhibitor, FRET; 10 µM): 32.3%

CCOC(=O)[C@@]12C[C@@H]1[C@@H](n1cnc3c(NCc4cccc(Cl)c4)nc(C#Cc4ccc(Cl)s4)nc31)[C@H](O)[C@@H]2O
inhibition (SLC6A4; ligand displacement, radioligand; 10 µM): 13%

Cc1cc(O)c(-c2ccc([C@@H](C)CN(C)C)cc2)c2c1[nH]c(=O)c1sccc12
inhibition (Calcium/calmodulin-dependent protein kinase type 1D (CAMK1D, Homo sapiens, UniProt Q8IU85); cell-free assay, inhibitor; 0.1 µM, lysate): -8.71%

O=C(NCc1cc(O)c(O)c(Br)c1)c1ccc2ccccc2c1
inhibition (rep papain-like protease; enzyme activity, inhibitor, FRET; 10 µM): 19.4%

COc1cc(-c2cc(C(C)=O)n3ccccc23)c(OC)cc1Cn1ccnc1
ΔTm (Bromodomain adjacent to zinc finger domain protein 2B, bromodomain (BAZ2B, Homo sapiens, UniProt Q9UIF8); thermal stability, DSF): 2.1 °C

N#CC[C@@]12C[C@@H]1[C@@H](n1cnc3c(NC4CC4)nc(C#Cc4ccc(Cl)s4)nc31)[C@H](O)[C@@H]2O
inhibition (SLC6A4; ligand displacement, radioligand; 10 µM): 15%

COc1cc(CNC(=O)c2ccc(OC(F)(F)F)cc2)cc(Br)c1OC
inhibition (rep papain-like protease; enzyme activity, inhibitor, FRET; 10 µM): 10.8%

CCOC(=O)[C@@]12C[C@@H]1[C@@H](n1cnc3c(NCCCCCc4ccccc4)nc(I)nc31)[C@H](O)[C@@H]2O
inhibition (SLC6A4; ligand displacement, radioligand; 10 µM): 48%

COc1cc(CNC(=O)CC(c2ccc(Cl)cc2)C(C)C)cc(Br)c1OC (stereo not shown)
inhibition (rep main protease; enzyme activity, inhibitor, FRET; 10 µM): 33%

CSc1nc(NCCC2CC2)c2ncn([C@H]3[C@H](O)[C@H](O)[C@@H]4C[C@@H]43)c2n1
inhibition (SLC6A4; ligand displacement, radioligand; 10 µM): 17%

CCCCC[C@H](O)/C=C/[C@H]1[C@H](O)CC(=O)[C@@H]1C/C=C\CCCC(=O)O
Emax (Prostaglandin E2 receptor EP1 subtype (PTGER1, Homo sapiens, UniProt P34995); inositol phosphate, agonist, TR-FRET; AD293; 1 h): 99.9%

CCN1/C(=C/C(C)=O)Sc2ccc(F)cc21
inhibition (SLC6A4; ligand displacement, radioligand; 10 µM): 2.03%

O=C(NCc1cc(O)c(O)c(Br)c1)c1ccc2ccccc2n1
inhibition (rep main protease; enzyme activity, inhibitor, FRET; 10 µM): 62.4%

CCOC(=O)[C@@]12C[C@@H]1[C@@H](n1cnc3c(NCCCCCc4ccccc4)nc(C#Cc4ccc(Cl)s4)nc31)[C@H](O)[C@@H]2O
inhibition (SLC6A4; ligand displacement, radioligand; 10 µM): -14%
